Active and inactive are the calls of the source. No cut-off for these calls is given here.
Assays:
Rattus norvegicus [1] = species on record: Rattus norvegicus; test: Effective peroral dose for inhibition of conditioned avoidance response in rats; format: functional; conditions: po
Rattus norvegicus [2] = species on record: Rattus norvegicus; test: Inhibition of apomorphine-induced stereotypy in rats via peroral route; format: functional
D(2) dopamine receptor = D(2) dopamine receptor (Rattus norvegicus, UniProt P61169); test: In vitro inhibitory against radioligand [3H]spiperone binding to rat striatal Dopamine receptor D2
Sequence of D(2) dopamine receptor (P61169 whole entry): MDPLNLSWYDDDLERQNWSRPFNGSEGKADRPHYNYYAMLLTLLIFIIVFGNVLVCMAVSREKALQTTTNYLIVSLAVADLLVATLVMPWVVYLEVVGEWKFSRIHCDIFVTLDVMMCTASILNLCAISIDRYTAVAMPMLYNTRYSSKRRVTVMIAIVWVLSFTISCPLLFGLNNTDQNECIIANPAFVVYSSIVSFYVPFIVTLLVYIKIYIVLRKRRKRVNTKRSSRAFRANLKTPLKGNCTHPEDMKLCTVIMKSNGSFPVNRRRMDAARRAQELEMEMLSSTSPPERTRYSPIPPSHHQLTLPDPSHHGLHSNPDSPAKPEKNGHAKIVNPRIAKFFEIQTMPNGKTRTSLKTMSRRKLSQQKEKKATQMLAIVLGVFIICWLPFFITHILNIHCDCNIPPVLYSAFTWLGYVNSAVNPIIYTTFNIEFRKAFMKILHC
Method in brief: (§1)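 Competition binding against tritiated radioligand. Test drug was run at five concentrations in a single experiment, and IC50 (nM) was derived from displacement.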

[3] = target: T1, Adrenergic receptor alpha-1 (Rattus norvegicus, UniProt P15823+P23944+P43140); test: Inhibition of [3H]WB-4101 binding to rat cortical Alpha-1 adrenergic receptor in vitro; format: protein assay; method in brief: as §1
T1 sequence (P15823 whole entry): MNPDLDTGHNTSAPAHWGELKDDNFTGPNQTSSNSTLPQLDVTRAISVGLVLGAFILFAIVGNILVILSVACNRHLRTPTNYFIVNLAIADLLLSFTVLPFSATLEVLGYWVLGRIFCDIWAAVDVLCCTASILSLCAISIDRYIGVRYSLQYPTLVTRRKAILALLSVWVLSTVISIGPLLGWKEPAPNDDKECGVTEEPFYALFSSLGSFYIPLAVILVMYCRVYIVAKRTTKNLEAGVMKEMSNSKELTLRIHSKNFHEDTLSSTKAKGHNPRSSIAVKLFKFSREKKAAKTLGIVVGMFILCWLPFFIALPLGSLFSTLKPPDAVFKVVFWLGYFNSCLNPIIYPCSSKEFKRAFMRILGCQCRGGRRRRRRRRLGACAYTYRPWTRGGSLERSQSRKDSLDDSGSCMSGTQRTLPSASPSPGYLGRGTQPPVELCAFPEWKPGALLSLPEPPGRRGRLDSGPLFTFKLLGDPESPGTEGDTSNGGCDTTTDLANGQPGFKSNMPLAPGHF
T1 sequence (P23944 whole entry): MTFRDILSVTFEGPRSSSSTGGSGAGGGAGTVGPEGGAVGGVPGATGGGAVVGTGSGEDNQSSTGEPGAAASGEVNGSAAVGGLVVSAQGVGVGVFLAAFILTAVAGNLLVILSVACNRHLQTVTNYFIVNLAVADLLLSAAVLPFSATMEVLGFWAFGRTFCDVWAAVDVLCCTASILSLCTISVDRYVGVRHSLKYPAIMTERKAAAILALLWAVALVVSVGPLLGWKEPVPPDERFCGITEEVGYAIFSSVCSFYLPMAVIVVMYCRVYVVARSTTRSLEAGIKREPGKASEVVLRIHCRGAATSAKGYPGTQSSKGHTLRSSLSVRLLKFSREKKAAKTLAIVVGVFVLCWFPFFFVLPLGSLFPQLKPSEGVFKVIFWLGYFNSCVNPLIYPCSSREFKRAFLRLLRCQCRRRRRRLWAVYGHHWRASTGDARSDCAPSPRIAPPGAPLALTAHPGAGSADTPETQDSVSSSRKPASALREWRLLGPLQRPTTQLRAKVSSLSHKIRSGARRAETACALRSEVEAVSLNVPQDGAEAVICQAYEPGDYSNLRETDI
T1 sequence (P43140 whole entry): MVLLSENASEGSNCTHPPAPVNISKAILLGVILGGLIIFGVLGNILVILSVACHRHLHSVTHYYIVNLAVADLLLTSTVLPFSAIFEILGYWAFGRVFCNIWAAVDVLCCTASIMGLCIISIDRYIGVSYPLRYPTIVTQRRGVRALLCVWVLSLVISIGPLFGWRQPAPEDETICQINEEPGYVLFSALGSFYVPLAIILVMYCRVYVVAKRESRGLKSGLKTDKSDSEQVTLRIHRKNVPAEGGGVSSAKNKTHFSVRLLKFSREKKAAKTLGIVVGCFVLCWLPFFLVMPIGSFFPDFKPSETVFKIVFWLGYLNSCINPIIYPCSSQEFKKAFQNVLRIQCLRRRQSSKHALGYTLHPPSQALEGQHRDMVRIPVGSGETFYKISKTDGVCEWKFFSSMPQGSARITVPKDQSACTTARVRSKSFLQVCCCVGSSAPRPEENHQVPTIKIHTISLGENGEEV

[4] = target: T2, Sigma non-opioid intracellular receptor 1 (Rattus norvegicus, UniProt Q9R0C9); test: Displacement of (+)-[3H]-3-PPP from rat cortical sigma site; method in brief: as §1
T2 sequence (Q9R0C9 whole entry): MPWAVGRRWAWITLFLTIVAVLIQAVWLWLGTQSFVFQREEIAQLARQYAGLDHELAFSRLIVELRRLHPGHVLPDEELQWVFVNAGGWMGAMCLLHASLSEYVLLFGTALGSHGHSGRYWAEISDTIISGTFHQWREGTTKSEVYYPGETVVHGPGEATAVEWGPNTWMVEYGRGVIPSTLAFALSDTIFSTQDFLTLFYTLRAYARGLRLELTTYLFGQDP

[5] = target: T1, Adrenergic receptor alpha-1; test: Inhibitory concentration against radioligand [3H]-WB- 4101 binding to rat cortical Alpha-1 adrenergic receptor; format: protein assay; method in brief: as §1
Rattus norvegicus [6] = test: Effective in vivo peroral dose against induction of catalepsy in rats; format: functional
Mus musculus [7] = species on record: Mus musculus; test: Effective dose for inhibition of norepinephrine induced lethality in mouse; format: functional
Rattus norvegicus [8] = test: Effective dose for reversal of trifluoperazine-induced catalepsy in rats; I=Inactive (ED50 mg/Kg); format: functional, organism-based
[9] = target: T2, Sigma non-opioid intracellular receptor 1; test: Compound was tested in vitro for its ability to displace radioligand (+)-[3H]-3-PPP from rat cortical sigma receptor
Mus musculus [10] = species on record: Mus musculus; test: Effective dose for inhibition of physostigmine induced lethality in mouse; format: functional
Rattus norvegicus [11] = species on record: Rattus norvegicus; test: Effective dose for motor incoordination in rats was determined by rotarod method; format: functional
Rattus norvegicus [12] = species on record: Rattus norvegicus; test: Effective dose for inhibition of spontaneous motor activity in rats; format: functional
Rattus norvegicus [13] = species on record: Rattus norvegicus; test: Effective dose for ethanol potentiation in rats; format: functional
[14] = Rattus norvegicus, po, read-out: ED50

| Structure (SMILES) | ED50 (Rattus norvegicus [1]) | ED50 (Rattus norvegicus [2]; [14]) | IC50 (D(2) dopamine receptor) | IC50 [3] | IC50 [4] | ED50 (Rattus norvegicus [6]; [14]) | further results |
| --- | --- | --- | --- | --- | --- | --- | --- |
| CCC(O)(CCCN1CCN(c2ncccn2)CC1)c1ccc(F)cc1 (stereo unspecified) | > 100 mg/kg | > 100 mg/kg | 415 nM | 230 nM | – | – | – |
| O=C(CCCN1CCN(c2ncc(Br)cn2)CC1)c1ccc(F)cc1 | > 100 mg/kg | – | 2190 nM | 72 nM | 85 nM | – | – |
| CSc1nc(N2CCN(CCCC(=O)c3ccc(F)cc3)CC2)ncc1F | > 100 mg/kg | > 100 mg/kg | 396 nM | 95 nM | 120 nM | – | – |
| OC(CCN1CCN(c2ncc(F)cn2)CC1)c1ccc(F)cc1 (stereo unspecified) | > 100 mg/kg | > 100 mg/kg | > 1000 nM | 814 nM | 160 nM | – | – |
| CSc1nc(N2CCN(CCCC(O)c3ccc(F)cc3)CC2)ncc1F (stereo unspecified) | > 100 mg/kg | > 100 mg/kg | > 1000 nM | 305 nM | 26 nM | – | – |
| O=C(CCCN1CCN(c2ncc(Cl)cn2)CC1)c1ccc(F)cc1 | > 100 mg/kg | – | 817 nM | 51 nM | – | – | – |
| O[C@@H](CCCN1CCN(c2ncc(F)cn2)CC1)c1ccc(F)cc1 [BMY-14802] | – | – | – | – | – | – | IC50 [5]: 570 nM; ED50 (Rattus norvegicus [6]): 38.1 mg/kg; ED50 (Rattus norvegicus [2]): 25.4 mg/kg |
| OC(CCCN1CCN(c2ncccn2)CC1)(c1ccc(F)cc1)c1ccc(F)cc1 | 52.9 mg/kg | > 50 mg/kg | 200 nM | 400 nM | > 1000 nM | – | – |
| O=C(CCCN1CCN(c2ncccn2)CC1)c1ccc(F)cc1 | 25.3 mg/kg | 21.6 mg/kg | 679 nM | 6 nM | 430 nM | > 100 mg/kg | – |
| CCC(O)(CCCN1CCN(c2ncc(F)cn2)CC1)c1ccc(F)cc1 (stereo unspecified) | 48.5 mg/kg | > 50 mg/kg | 3750 nM | > 1000 nM | 370 nM | > 100 mg/kg | – |
| Oc1nc(N2CCN(CCCC(O)c3ccc(F)cc3)CC2)ncc1F (stereo unspecified) | > 100 mg/kg | > 100 mg/kg | > 1000 nM | > 1000 nM | > 1000 nM | – | – |
| Fc1ccc(/C=C(\CCN2CCN(c3ncc(F)cn3)CC2)c2ccc(F)cc2)cc1 | > 100 mg/kg | – | 8800 nM | 756 nM | > 1000 nM | – | – |
| OC(CCCN1CCN(c2ncc(F)cn2)CC1)(c1ccc(F)cc1)c1ccc(F)cc1 | > 100 mg/kg | – | – | 1140 nM | – | – | – |
| Fc1ccc(/C=C(\CCN2CCN(c3ncccn3)CC2)c2ccc(F)cc2)cc1 | > 100 mg/kg | – | 1700 nM | 375 nM | > 1000 nM | – | – |
| OC(CCCN1CCN(c2ncc(Br)cn2)CC1)c1ccc(F)cc1 (stereo unspecified) | 50 mg/kg | > 65 mg/kg | > 1000 nM | 1500 nM | 26 nM | 108 mg/kg | – |
| CN1CCN(C2=Nc3cc(Cl)ccc3Nc3ccccc32)CC1 [CLOZAPINE] | – | – | – | – | – | > 200 mg/kg | ED50 (Mus musculus [7]): 3.5 mg/kg; Activity (Rattus norvegicus [8]): inactive; IC50 [9]: > 1000 nM; ED50 (Mus musculus [10]): 5.4 mg/kg; ED50 (Rattus norvegicus [11]): 7.9 mg/kg |
| O/N=C(\CCCN1CCN(c2ncc(F)cn2)CC1)c1ccc(F)cc1 | > 100 mg/kg | – | – | 22 nM | 81 nM | – | – |
| OC(CCCN1CCN(c2ncccn2)CC1)c1ccc(F)cc1 (stereo unspecified) | 25 mg/kg | 32.3 mg/kg | 1380 nM | 162 nM | 130 nM | > 100 mg/kg | – |
| CC(O)(CCCN1CCN(c2ncc(F)cn2)CC1)c1ccc(F)cc1 (stereo unspecified) | > 25 mg/kg | > 50 mg/kg | 2120 nM | – | 110 nM | > 100 mg/kg | – |
| N#CC(CCCN1CCN(c2ncc(F)cn2)CC1)c1ccc(F)cc1 (stereo unspecified) | 19.8 mg/kg | > 100 mg/kg | 1880 nM | 266 nM | 190 nM | > 100 mg/kg | – |
| O=C(CCCN1CCN(c2ncc(F)cn2)CC1)c1ccc(F)cc1 | 36.3 mg/kg | 58.9 mg/kg | – | 29 nM | 130 nM | 144 mg/kg | – |
| COc1nc(N2CCN(CCCC(O)c3ccc(F)cc3)CC2)ncc1F (stereo unspecified) | 40.8 mg/kg | 54 mg/kg | 3940 nM | 180 nM | 24 nM | 79.2 mg/kg | – |
| O=C(CCCN1CCC(O)(c2ccc(Cl)cc2)CC1)c1ccc(F)cc1 [HALOPERIDOL] | 2.8 mg/kg | 0.5 mg/kg | – | – | – | 0.58 mg/kg | ED50 (Mus musculus [7]): 26 mg/kg; ED50 (Rattus norvegicus [12]): 0.73 mg/kg; Activity (Rattus norvegicus [8]): inactive; ED50 (Rattus norvegicus [13]): 0.28 mg/kg; ED50 (Mus musculus [10]): > 80 mg/kg; ED50 (Rattus norvegicus [11]): 5.2 mg/kg |
| NC(CCCN1CCN(c2ncc(F)cn2)CC1)c1ccc(F)cc1 (stereo unspecified) | > 100 mg/kg | – | > 1000 nM | 446 nM | ~1000 nM | – | – |
| CSc1ccc2c(c1)N(CCC1CCCCN1C)c1ccccc1S2 (stereo unspecified) [THIORIDAZINE] | – | 280 mg/kg | – | – | 750 nM | – | ED50 (Mus musculus [7]): 2.2 mg/kg; ED50 (Rattus norvegicus [12]): 33 mg/kg; Activity (Rattus norvegicus [8]): inactive; ED50 (Rattus norvegicus [13]): 56 mg/kg; ED50 (Mus musculus [10]): 45 mg/kg; ED50 (Rattus norvegicus [11]): 20 mg/kg |
| OC(CCCN1CCN(c2ncc(Cl)cn2)CC1)c1ccc(F)cc1 (stereo unspecified) | 87.1 mg/kg | > 100 mg/kg | 5660 nM | 1420 nM | 22 nM | 148 mg/kg | – |

Reference: ChEMBL document CHEMBL1126099, “Synthesis and biological characterization of alpha-(4-fluorophenyl)-4-(5-fluoro-2-pyrimidinyl)-1-piperazinebutanol and analogues as potential atypical antipsychotic agents” (J Med Chem, 1992)
